This passage reports IC50 and inhibition results from ChEMBL document CHEMBL1134365, “Synthesis and Src kinase inhibitory activity of a series of 4-phenylamino-3-quinolinecarbonitriles” (J Med Chem, 2001).

A value given as a limit tells only on which side of the number the result lay.

In one test the target is T1, Proto-oncogene tyrosine-protein kinase Src (Homo sapiens, UniProt P12931). Description: Inhibitory activity against human c-Src Kinase was measured using ELISA assay. Put shortly: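 Src (3 units/reaction) and cdc2 substrate peptide were preincubated with compound for 10 min at 30 °C in 50 mM Tris-HCl pH 7.5, 10 mM MgCl2, 0.1 mM EGTA and 0.5 mM Na3VO4. ATP was added to 100 μM final, the reaction ran 1 h at 30 °C, and EDTA stopped it. Phosphotyrosine was read by ELISA kit.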
T1 sequence (P12931 2-536 limits assumed): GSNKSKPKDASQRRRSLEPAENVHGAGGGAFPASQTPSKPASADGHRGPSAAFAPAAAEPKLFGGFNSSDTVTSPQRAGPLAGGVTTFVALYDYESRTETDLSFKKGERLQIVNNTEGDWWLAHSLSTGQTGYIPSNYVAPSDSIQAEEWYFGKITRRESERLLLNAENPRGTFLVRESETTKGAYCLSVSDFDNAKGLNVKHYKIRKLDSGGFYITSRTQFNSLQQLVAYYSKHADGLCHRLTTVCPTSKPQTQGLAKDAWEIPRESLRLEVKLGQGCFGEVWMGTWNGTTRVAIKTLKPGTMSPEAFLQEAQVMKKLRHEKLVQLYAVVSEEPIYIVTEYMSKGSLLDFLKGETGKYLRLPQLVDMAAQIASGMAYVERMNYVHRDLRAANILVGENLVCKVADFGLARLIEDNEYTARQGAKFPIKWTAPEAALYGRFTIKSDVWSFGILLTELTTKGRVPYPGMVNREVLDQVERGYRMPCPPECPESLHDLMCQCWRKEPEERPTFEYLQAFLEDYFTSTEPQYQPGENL
For orientation: IC50 means the concentration that gives 50% inhibition. Higher therefore signals a need for much substance. With `COc1cc2ncc(C#N)c(Nc3ccc(Cl)cc3)c2cc1OC`, half-maximal inhibition (IC50) was put at 53 nM.

`COc1ccc2c(Nc3ccc(Cl)cc3Cl)c(C#N)cnc2c1` gave an IC50 of 200 nM.

Compound `COc1cc2nccc(Nc3ccc(Cl)cc3Cl)c2cc1OC` came in with an IC50 of 84 nM.

With `COc1cc2ncc(C#N)c(Nc3ccc(I)cc3Cl)c2cc1OC`, the IC50 turned out to be 95 nM.

On to `COc1cccc2ncc(C#N)c(Nc3ccc(Cl)cc3Cl)c12`, for which the IC50 worked out at 1200 nM.

`COc1cc2ncc(C#N)c(Nc3ccc(Cl)cc3F)c2cc1OC`: the midpoint of inhibition, the IC50, lay at 53 nM.

In the case of `COc1cc2ncc(C#N)c(Sc3ccc(Cl)cc3Cl)c2cc1OC`, half-maximal inhibition (IC50) required 2200 nM.

Turning to `COc1cc2ncc(C#N)c(Nc3ccc(Cl)c(Cl)c3)c2cc1OC`, the concentration for half-maximal inhibition (IC50) turned out to be 57 nM.

`N#Cc1cnc2cc(OCCCN3CCOCC3)c(OCCCN3CCOCC3)cc2c1Nc1ccc(Cl)cc1Cl`: inhibition was half-maximal at 19 nM (IC50).

The compound `COc1cc2c(Nc3ccc(Cl)cc3Cl)c(C#N)cnc2cc1OCCCN1CCOCC1` yielded an IC50 of 3.8 nM.

Regarding `COc1cc2ncc(C#N)c(Nc3ccc(Cl)cc3Br)c2cc1OC`, the IC50 came out at 10 nM.

Compound `COc1cc2ncc(C#N)c(Nc3ccc(Br)cc3Cl)c2cc1OC` gave a concentration for half-maximal inhibition (IC50) of 15 nM.

The compound `COc1ccc2ncc(C#N)c(Nc3ccc(Cl)cc3Cl)c2c1` displayed an IC50 of 320 nM.

As for `COc1cc2c(Nc3ccc(Cl)cc3Cl)c(C#N)cnc2cc1OCCCN1CCC(O)CC1`, the IC50 was determined as 3.5 nM.

Take `COc1cc2c(Nc3ccc(Cl)cc3Cl)c(C#N)cnc2cc1OCCCN1CCN(C)CC1`: the IC50 came out at 8.7 nM.

With `COc1cc2ncc(C#N)c(Nc3cc(Cl)ccc3Cl)c2cc1OC`, the IC50 was found to be 40 nM.

`CCOc1cc2ncc(C#N)c(Nc3ccc(Cl)cc3Cl)c2cc1OCC` yielded an IC50 of 11 nM.

`COc1cc2ncc(C#N)c(Nc3ccc(Cl)cc3I)c2cc1OC`: inhibition was half-maximal at 6.2 nM (IC50).

Regarding `CCCCOc1cc2ncc(C#N)c(Nc3ccc(Cl)cc3Cl)c2cc1OCCCC`, the midpoint of inhibition, the IC50, lay at 160 nM.

In turn, `COc1cc2ncc(C#N)c(Nc3c(Cl)cccc3Cl)c2cc1OC` had an IC50 of 61 nM.

In turn, `COc1cc2ncc(C#N)c(Nc3cccc(Cl)c3Cl)c2cc1OC` came in with an IC50 of 90 nM.

In turn, `COc1cc2ncnc(Nc3ccc(Cl)cc3Cl)c2cc1OC` came in with an IC50 of 250 nM.

`COc1cc2ncc(C#N)c(Nc3cc(Cl)cc(Cl)c3)c2cc1OC` yielded an IC50 of 1100 nM.

As for `COc1cc2ncc(C=O)c(Nc3ccc(Cl)cc3Cl)c2cc1OC`, the IC50 is 250 nM.

On to `COc1cc2ncc(C#N)c(Nc3ccc(Cl)cc3Cl)c2cc1OCCCN1CCOCC1`, for which the IC50 is 220 nM.

On to `COc1cc2ncc(C#N)c(Nc3ccccc3Cl)c2cc1OC`, for which it took 95 nM to reach half-maximal inhibition (IC50).

In turn, `COc1cc2ncc(C#N)c(Nc3ccc(Cl)cc3Cl)c2cc1OC` returned an IC50 of 30 nM.

For a further test, the target named is T1, Proto-oncogene tyrosine-protein kinase Src. Kind of test: Inhibition of Src Kinase at 1 uM.
The inhibition is the share of the control response that was lost under treatment. A low value points to a weak effect. With `COc1cc2ncc(C#N)c(Oc3ccc(Cl)cc3Cl)c2cc1OC`, the inhibition stood at 37%.

Take `N#Cc1cnc2ccccc2c1Nc1ccc(Cl)cc1Cl`: the inhibition was below 20%.

Turning to `COc1cc2ncc(C#N)c(NC(=O)c3ccc(Cl)cc3Cl)c2cc1OC`, the inhibition was below 20%.

In turn, `COc1cc(OC)c2c(Nc3ccc(Cl)cc3Cl)c(C#N)cnc2c1` came in with an inhibition of 52%.

`CCOC(=O)c1cnc2cc(OC)c(OC)cc2c1Nc1ccc(Cl)cc1Cl` gave an inhibition below 20%.

`COc1cc2/c(=N/c3ccc(Cl)cc3Cl)c(C#N)cn(C)c2cc1OC`: the inhibition is below 20%.

In the case of `COc1cccc2c(Nc3ccc(Cl)cc3Cl)c(C#N)cnc12`, the inhibition was below 20%.

For the compound `COc1cc2ncc(CO)c(Nc3ccc(Cl)cc3Cl)c2cc1OC`, the inhibition was below 20%.

`N#Cc1cnc2cc(O)c(O)cc2c1Nc1ccc(Cl)cc1Cl` yielded an inhibition below 20%.

`COc1cc2ncc(C(N)=O)c(Nc3ccc(Cl)cc3Cl)c2cc1OC`: the inhibition is below 20%.

`COc1cc2ncc(C#N)c(N(C)c3ccc(Cl)cc3Cl)c2cc1OC` had an inhibition of 32%.

As to `COc1cc2ncc(C#N)c(NCc3ccc(Cl)cc3Cl)c2cc1OC`, the inhibition came out at 24%.

`COc1cc2ncc(C(=O)O)c(Nc3ccc(Cl)cc3Cl)c2cc1OC` gave an inhibition below 20%.

The target is the same in a further test. Kind of test: Inhibition of Src Kinase at 1 mM ATP. The method in brief: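 Src ELISA kinase assay with Src (3 units/reaction) and cdc2 substrate peptide in Tris-HCl pH 7.5 buffer with MgCl₂, EGTA and vanadate. After a 10 min, 30 °C preincubation with compound, the reaction is started with ATP raised to 1 mM and run 1 h at 30 °C. It is stopped with EDTA and phosphotyrosine is detected by ELISA.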
For `COc1cc2ncc(C#N)c(Nc3ccc(Cl)cc3Cl)c2cc1OC`, it took 130 nM to reach half-maximal inhibition (IC50).

For the next test the target is unchanged. Kind of test: Inhibition of Src Kinase at 5 mM ATP. The method in brief: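 Same Src ELISA format: enzyme at 3 units/reaction, cdc2 peptide substrate, Tris-HCl pH 7.5/MgCl₂/EGTA/Na₃VO₄ buffer, and 10 min compound preincubation at 30 °C. ATP is raised to 5 mM to start the reaction, which runs 1 h at 30 °C. It is quenched with EDTA and phosphorylation is read by ELISA.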
Consider `COc1cc2ncc(C#N)c(Nc3ccc(Cl)cc3Cl)c2cc1OC`, for which the IC50 came to 270 nM.

The next test has the same target. Kind of test: Inhibition of Src Kinase at 0.1 mM ATP. Put shortly:
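Compound is preincubated 10 min at 30 °C, then the reaction is started with ATP (100 μM final) and run 1 h at 30 °C. It is stopped with EDTA and read by ELISA for tyrosine phosphorylation. Compounds are run in duplicate; values are the mean of at least two determinations.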
Consider `COc1cc2ncc(C#N)c(Nc3ccc(Cl)cc3Cl)c2cc1OC`, for which the IC50 turned out to be 23 nM.
